Data taken from ChEMBL document CHEMBL4393716, “5-Chlorobenzofuran-2-carboxamides: From allosteric CB1 modulators to potential apoptotic antitumor agents” (Eur J Med Chem, 2019).

How the values were obtained:
A549 = assay: Antiproliferative activity against human A549 cells assessed as growth inhibition incubated for 48 hrs by MTT assay; format: functional; conditions: A549, 48 h
Method in brief: (§1)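 MTT viability assay run on four human cancer lines: A549 (lung), MCF-7 (breast), Panc-1 (pancreatic) and HT29 (colon). GI50 derived per cell line from the MTT readout, following a previously reported protocol.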

MCF7 [1] = assay: Antiproliferative activity against human MCF7 cells assessed as growth inhibition incubated for 48 hrs by MTT assay; format: functional; conditions: MCF7, 48 h; method in brief: as §1
PANC-1 = assay: Antiproliferative activity against human PANC1 cells assessed as growth inhibition incubated for 48 hrs by MTT assay; format: functional; conditions: PANC-1, 48 h; method in brief: as §1
HT-29 = assay: Antiproliferative activity against human HT-29 cells assessed as growth inhibition incubated for 48 hrs by MTT assay; format: functional; conditions: HT-29, 48 h; method in brief: as §1
[2] = Cytotoxicity against human MCF10A cells assessed as reduction in cell viability at 50 uM incubated for 4 days by MTT assay; format: cell-based, MCF-10A
Method in brief: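 Non-tumorigenic human mammary epithelial MCF-10A cells were exposed to compounds for 4 days. Viability was read by MTT reduction and expressed as percent viable cells.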

MCF7 [3] = assay: Induction of apoptosis in human MCF7 cells assessed as activation of caspase-3 level incubated for 24 hrs by enzyme assay relative to control; format: functional
Method in brief: (§2)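 MCF-7 breast cells (ATCC) were grown in RPMI 1640 with 10% FBS at 37 °C, then treated with compounds. Active caspase-3, -8 or -9 protein was quantified (pg/mL) and expressed as fold over untreated control cells.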

MCF7 [4] = assay: Induction of apoptosis in human MCF7 cells assessed as activation of caspase-8 level incubated for 24 hrs by enzyme assay relative to control; format: functional; method in brief: as §2
MCF7 [5] = assay: Induction of apoptosis in human MCF7 cells assessed as activation of caspase-9 level incubated for 24 hrs by enzyme assay relative to control; format: functional; method in brief: as §2
MCF7 [6] = assay: Induction of apoptosis in human MCF7 cells assessed as activation of cytochrome C level incubated for 24 hrs by enzyme assay relative to control; format: functional
Method in brief: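 MCF-7 cells (ATCC) were cultured in RPMI 1640 plus 10% fetal bovine serum at 37 °C and stimulated with compounds. Cytochrome C level was measured and reported as fold over untreated control.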

MCF7 [7] = assay: Induction of apoptosis in human MCF7 cells assessed as increase in Bax level incubated for 24 hrs by RT-PCR relative to control; format: functional
MCF7 [8] = assay: Induction of apoptosis in human MCF7 cells assessed as decrease in Bcl2 level incubated for 24 hrs by RT-PCR relative to control; format: functional
MCF7 [9] = assay: Induction of apoptosis in human MCF7 cells assessed as early apoptotic cells at 0 to 8 umol/L incubated for 24 hrs by annexin-V FITC and propidium iodide staining based flow cytometry analysis (reference value: 0.88 %); format: functional
Method in brief: (§3)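 MCF-7 cells were stained with annexin-V-FITC and propidium iodide and analysed by flow cytometry. Cells were classed as early apoptotic, late apoptotic or necrotic.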

MCF7 [10] = assay: Induction of apoptosis in human MCF7 cells assessed as late apoptotic cells at 0 to 8 umol/L incubated for 24 hrs by annexin-V FITC and propidium iodide staining based flow cytometry analysis (reference value: 0.37%); format: functional; method in brief: as §3
MCF7 [11] = assay: Induction of apoptosis in human MCF7 cells assessed as necrotic cells at 0 to 8 umol/L incubated for 24 hrs by annexin-V FITC and propidium iodide staining based flow cytometry analysis (reference value: 0.68 %); format: functional; method in brief: as §3
MCF7 [12] = assay: Cell cycle arrest in human MCF7 cells assessed as accumulation in pre G phase incubated for 24 hrs by annexin-V FITC and propidium iodide staining based flow cytometry analysis (reference value: 1.93 %); format: functional
MCF7 [13] = assay: Cell cycle arrest in human MCF7 cells assessed as accumulation in G0/G1 phase incubated for 24 hrs by annexin-V FITC and propidium iodide staining based flow cytometry analysis (reference value: 53.71 %); format: functional
MCF7 [14] = assay: Cell cycle arrest in human MCF7 cells assessed as accumulation in G2/M phase incubated for 24 hrs by annexin-V FITC and propidium iodide staining based flow cytometry analysis (reference value: 8.87 %); format: functional
MCF7 [15] = assay: Cell cycle arrest in human MCF7 cells assessed as accumulation in S phase incubated for 24 hrs by annexin-V FITC and propidium iodide staining based flow cytometry analysis (reference value: 37.42 %); format: functional

GI50 (A549) [µM] | GI50 (MCF7 [1]) [µM] | GI50 (PANC-1) [µM] | GI50 (HT-29) [µM] | SMILES | viability at 96 h, 50 µM [2] [%] | fold change (FC) (MCF7 [3]) | fold change (FC) (MCF7 [4]) | fold change (FC) (MCF7 [5]) | fold change (FC) (MCF7 [6]) | fold change (FC) (MCF7 [7]) | fold change (FC) (MCF7 [8]) | Activity (MCF7 [9]) [%] | Activity (MCF7 [10]) [%] | Activity (MCF7 [11]) [%] | Activity (MCF7 [12]) [%] | Activity (MCF7 [13]) [%] | Activity (MCF7 [14]) [%] | Activity (MCF7 [15]) [%]
4.5 | 3.6 | 4.6 | 4.8 | CCc1c(C(=O)NCCc2ccc(N3CCCCC3)cc2)oc2ccc(Cl)cc12 | 82 | 5.71 |  |  |  |  |  |  |  |  |  |  |  | 
4.8 | 4.7 | 5.5 | 6.5 | CCc1c(C(=O)NCCc2ccc(N(C)C)cc2)oc2ccc(Cl)cc12 | 85 | 3.87 |  |  |  |  |  |  |  |  |  |  |  | 
27.9 | 26.5 | 33.7 | 27.8 | CCc1c(C(=O)N2CCC(Cc3ccccc3)CC2)oc2ccc(Cl)cc12 | 90 |  |  |  |  |  |  |  |  |  |  |  |  | 
6 | 7.5 | 8.3 | 7.7 | CCc1c(C(=O)NCCc2ccccc2)oc2ccc(Cl)cc12 | 89 |  |  |  |  |  |  |  |  |  |  |  |  | 
3.5 | 3.1 | 3.3 | 3.9 | Cc1c(C(=O)NCCc2ccc(N3CCOCC3)cc2)oc2ccc(Cl)cc12 | 84 | 5.9 | 5.23 | 13.58 | 11.26 | 19.7 | 2.56 |  |  |  |  |  |  | 
5.2 | 4.9 | 4.8 | 4.9 | Cc1c(C(=O)NCCc2ccc(N3CCCC3)cc2)oc2ccc(Cl)cc12 | 89 |  |  |  |  |  |  |  |  |  |  |  |  | 
4.9 | 4.4 | 5.6 | 5.4 | CCc1c(C(=O)NCCc2ccc(N3CCCC3)cc2)oc2ccc(Cl)cc12 | 89 | 5.17 |  |  |  |  |  |  |  |  |  |  |  | 
15.4 | 16.4 | 18.6 | 16.9 | Cc1c(C(=O)N2CCC(Cc3ccccc3)CC2)oc2ccc(Cl)cc12 | 96 |  |  |  |  |  |  |  |  |  |  |  |  | 
6.9 | 6.8 | 6.6 | 6.9 | Cc1c(C(=O)NCCc2ccc(N(C)C)cc2)oc2ccc(Cl)cc12 | 90 |  |  |  |  |  |  |  |  |  |  |  |  | 
11.4 | 12.9 | 12.5 | 12.2 | Cc1c(C(=O)NCCc2ccccc2)oc2ccc(Cl)cc12 | 87 |  |  |  |  |  |  |  |  |  |  |  |  | 
14.7 | 13.6 | 13.8 | 13.8 | CCc1c(C(=O)N2CCN(c3ccccc3)CC2)oc2ccc(Cl)cc12 | 82 |  |  |  |  |  |  |  |  |  |  |  |  | 
29.5 | 35.4 | 36 | 34.7 | Cc1c(C(=O)N2CCN(c3ccccc3)CC2)oc2ccc(Cl)cc12 | 92 |  |  |  |  |  |  |  |  |  |  |  |  | 
1.8 | 0.7 | 1.3 | 1.6 | CCc1c(C(=O)NCCc2ccc(N3CCOCC3)cc2)oc2ccc(Cl)cc12 | 91 | 8.1 | 9.64 | 15.98 | 16.83 | 34.46 | 5.77 | 8.92 | 23.08 | 2.29 | 34.29 | 24.53 | 43.96 | 31.49
4.4 | 4.9 | 4.1 | 4.9 | Cc1c(C(=O)NCCc2ccc(N3CCCCC3)cc2)oc2ccc(Cl)cc12 | 79 | 4.83 |  |  |  |  |  |  |  |  |  |  |  | 
1.21 | 0.9 | 1.41 | 1.01 | COc1cccc2c1C(=O)c1c(O)c3c(c(O)c1C2=O)C[C@@](O)(C(=O)CO)C[C@@H]3O[C@H]1C[C@H](N)[C@H](O)[C@H](C)O1 [DOXORUBICIN] |  | 7.66 | 10.07 | 17.4 | 13.13 | 33.42 | 5.1 |  |  |  | 22.17 |  |  | 
